# PubChem BioAssay
# Activity calls are given as the source filed them.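 How the source made its calls, unless noted: active means viability at or under a set limit in both replicates, limit being median viability minus 3 SD (cut at about 48% in these data, passing the limit was not always enough); inconclusive means at or under the limit in just one replicate; inactive means at or above the limit in both replicates.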
# Assays:
# [1] = reduced viability of SK-BR-3 breast cancer cells – cell-based, 24 h, human, pilot screen (AID 572;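 active means viability at or below 10% of carrier control in both of two separate runs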;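 further: compound exposure lasted between 18 and 24 h rather than exactly 24 h; 100% = carrier-treated control wells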); settings: SK-BR-3 viability, CellTiter-Glo luminescence, at 10 µM, stronger effect = lower value
# [2] = HUVEC growth inhibition – cell-based, human, primary screen (AID 575;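 active means viability at or below 30% in both replicate assays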;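 further: 100% = median of untreated cell wells with 0.1% DMSO on each plate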); settings: HUVEC proliferation, CellTiter-Glo luminescence, 72 h; at 10 µM; stronger effect = lower value
# Outline: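 Assay system: Primary human umbilical vein endothelial cells | Quantity: 1250 cells per well | Medium: Supplemented EBM, 2% fetal bovine serum | Detection: CellTiter-Glo luminescence measuring cellular ATP | Read-out: % viability vs DMSO wells | Plate: Collagen-coated 384-well format | Times: 72 h exposure, 37 °C, 5% CO2, 30 min RT equilibration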
# [3] = H69AR cell proliferation blockers – human, duplicate replicates, primary screen (AID 580); settings: H69AR lung tumor cells viability, ATP luminescence, 72 h; at 10 µM; stronger effect = lower value;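 further: 100% = mean luminescence of untreated wells and 0% = no signal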
# [4] = MRP1 drug-resistance reversers in H69AR cells – cell-based, doxorubicin co-treatment, pilot screen (AID 601;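 active means viability loss from added drug above about 55%, and viability with drug at most 40%, in both replicates, limit read from the data, passing the limit was not always enough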); settings: CellTiter-Glo, 72 h, at 10 µM; for differential viability (reversal): stronger effect = higher value
# [5] = yeast transport mutant growth inhibition pilot in 384-well plates, post-Golgi transport modulator project (AID 636; in the data active means inhibition above about 31%); settings: absorbance 615 nm, about 18 h, stronger effect = higher value
# [6] = growth suppression of yeast trafficking mutant, preliminary HTS, modulators of trafficking downstream of Golgi apparatus project, 1536-format plate, OD 615 nm (AID 637; in the data active means inhibition above about 30%); settings: yeast transport mutant growth, absorbance 615 nm, 18 h; stronger effect = higher value
# [7] = H69AR cells + 2 uM doxorubicin, measured here: viability with 2 uM doxorubicin, stronger effect = lower value
# [8] = H69AR cells, compound alone cytotoxicity
SMILES,viability [1],viability [2],viability [3],differential viability (reversal) ([4]; H69AR cells + 2 uM doxorubicin),"viability [4, 7]","viability [4, 8]",inhibition [5],inhibition [6]
O=C(NCc1cccnc1)/C(=N\O)c1ccccc1,73% (inactive),111% (inactive),98.8% (inactive),13.2% (inactive),85.6%,98.8%,-6.08% (inactive),-3.82% (inactive)
COc1ccccc1NC(=O)C(C)NS(=O)(=O)c1ccc(F)cc1 (centres undefined),141% (inactive),89.5% (inactive),89.2% (inactive),0.595% (inactive),88.6%,89.2%,-5.58% (inactive),0% (inactive)
Cn1c(=O)c2c(nc(CN3CCN(c4ccccc4F)CC3)n2CCN2CCOCC2)n(C)c1=O,101% (inactive),96.8% (inactive),93.9% (inactive),4.5% (inactive),89.4%,93.9%,-5.95% (inactive),0.91% (inactive)
COC(=O)C1=C(C)NC(C)=C(C(=O)OC)C1C(=O)OC1CCCCC1=O (centres undefined),89% (inactive),105% (inactive),97.3% (inactive),3.25% (inactive),94%,97.3%,-4.46% (inactive),-0.49% (inactive)
Cc1oncc1C(=O)Nc1ccc(C(F)(F)F)cc1,87% (inactive),69.8% (inactive),97.2% (inactive),9.38% (inactive),87.8%,97.2%,-1.69% (inactive),-0.83% (inactive)
Cc1c(CNCc2cccs2)c(C(=O)O)c(C)n1Cc1ccccc1,91% (inactive),109% (inactive),99.8% (inactive),5.63% (inactive),94.2%,99.8%,-3.97% (inactive),0.18% (inactive)
COCCn1c(C)cc(C(=O)COC(=O)c2ccc(N3CCCC3=O)cc2)c1C,95% (inactive),88.4% (inactive),92.3% (inactive),8.88% (inactive),83.4%,92.3%,-4.8% (inactive),2.18% (inactive)
Cc1ccc2c(c1)CCCN2C(=O)c1ccc2c(c1)OCO2,48% (inactive),108% (inactive),101% (inactive),-8.85% (inactive),110%,101%,-8.63% (inactive),-6.18% (inactive)
COc1cccc(NC(=O)C2CCCN2C(=O)Nc2cccc(F)c2)c1 (centres undefined),96% (inactive),103% (inactive),103% (inactive),8.87% (inactive),94%,103%,-3.7% (inactive),-3.06% (inactive)
CC(C(=O)O)c1ccc(-c2ccccc2)c(F)c1 (centres undefined),94% (inactive),81.7% (inactive),90.2% (inactive),-1.62% (inactive),91.8%,90.2%,-1.82% (inactive),-1.5% (inactive)
CCN(CC)S(=O)(=O)c1ccc(F)c(C(=O)NCCC(C)C)c1,82% (inactive),95% (inactive),90.9% (inactive),6.46% (inactive),84.4%,90.9%,-0.54% (inactive),-2.73% (inactive)
O=C(O)C1CCCCC1C(=O)Nc1ccccn1 (centres undefined),115% (inactive),93.9% (inactive),108% (inactive),8.84% (inactive),99.4%,108%,-4.52% (inactive),-4.73% (inactive)
Cc1cc(C)nc(SCCS(=O)Cc2ccc(Cl)cc2)n1 (centres undefined),102% (inactive),99.4% (inactive),96.2% (inactive),4.69% (inactive),91.5%,96.2%,-2.34% (inactive),-3.11% (inactive)
COc1c2occc2c(OC)c2c(=O)cc(C)oc12,87% (inactive),67.9% (inactive),91.2% (inactive),-1.66% (inactive),92.8%,91.2%,0.13% (inactive),-5.17% (inactive)
O=C(Nc1cccc2ccccc12)N1CCN(c2ccccc2)CC1,89% (inactive),96.8% (inactive),94.4% (inactive),-7% (inactive),101%,94.4%,-0.91% (inactive),0.49% (inactive)
Cc1ccc(Nc2nc(N)nc(CN3CCN(Cc4ccc5c(c4)OCO5)CC3)n2)cc1,93% (inactive),106% (inactive),82.2% (inactive),2.44% (inactive),79.7%,82.2%,-8.27% (inactive),-4.91% (inactive)
COc1ccc(CC(=O)Nc2cc(Cl)ccc2O)cc1,110% (inactive),84.5% (inactive),81.1% (inactive),0.69% (inactive),80.4%,81.1%,-4.53% (inactive),-3.09% (inactive)
COc1ccc2c3c(c(=O)oc2c1OCC(N)=O)CCCC3,117% (inactive),117% (inactive),97.6% (inactive),16.2% (inactive),81.3%,97.6%,-5.48% (inactive),-2.55% (inactive)
